These results are taken from ChEMBL document CHEMBL1145542, “Discovery of a new class of potent, selective, and orally bioavailable CRTH2 (DP2) receptor antagonists for the treatment of allergic inflammatory diseases” (J Med Chem, 2008).

The source made the active and inactive calls. The rule behind the calls is not given here.

In data set [1] the target is T1, Prostaglandin D2 receptor 2 (Homo sapiens, UniProt Q9Y5Y4).
T1 sequence (Q9Y5Y4 whole entry): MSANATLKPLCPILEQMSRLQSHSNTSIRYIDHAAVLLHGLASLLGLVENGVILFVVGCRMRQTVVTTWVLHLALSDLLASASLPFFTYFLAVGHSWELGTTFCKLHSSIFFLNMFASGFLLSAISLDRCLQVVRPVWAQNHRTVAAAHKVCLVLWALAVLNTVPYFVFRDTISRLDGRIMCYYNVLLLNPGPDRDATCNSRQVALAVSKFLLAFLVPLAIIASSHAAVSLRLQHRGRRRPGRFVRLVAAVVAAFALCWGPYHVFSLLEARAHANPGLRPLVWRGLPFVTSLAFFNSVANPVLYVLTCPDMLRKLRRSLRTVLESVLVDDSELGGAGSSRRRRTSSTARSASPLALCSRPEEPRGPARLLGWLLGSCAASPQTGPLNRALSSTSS
The data set is described as follows: Displacement of [3H]PGD2 from human CRTH2 receptor expressed in CHO cells. It counts as cell-based. In outline:
(§1)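 Scintillation proximity competition assay: 2–5 µg human or mouse CRTH2 membranes (nitrogen-cavitation, differential centrifugation) with WGA-SPA beads and 1.5 nM [3H]PGD2 in 10 mM HEPES/KOH pH 7.4, 10 mM MnCl2, protease inhibitors, 1% Me2SO, 90 min shaking at room temperature. Nonspecific binding with 1 µM PGD2. Ki by Cheng–Prusoff, mean of ≥3 independent experiments.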
A general note: Displacement assays read how much labelled ligand stays bound in the presence of the test substance.

The target in data set [2] is T2, Prostaglandin D2 receptor 2 (Homo sapiens) (UniProt Q9Y5Y4).
T2 sequence (whole entry): T1 sequence (Q9Y5Y4 whole entry)
The data set is described as follows: Inverse agonistic activity at human CRTH2 receptor expressed in CHO cell membrane by [35S]GTP-gamma-S binding assay. The format is functional, cell membranes. In short, it runs like this:
(§2)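 [35S]GTPγS binding at 30 °C on 10 µg human CRTH2 membranes in 20 mM HEPES/KOH pH 7.4, 10 mM MgCl2, 10 µg/mL saponin, 3 µM GDP, 150 mM NaCl, 2% Me2SO. PGD2 preincubation 10 min (antagonist mode: 80 nM PGD2), then 0.15 nM [35S]GTPγS for 30 min. Nonspecific binding with 10 µM GTPγS; stopped by centrifugation, scintillation counting.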

Data set [3] addresses T3, Prostaglandin D2 receptor 2 (Mus musculus, UniProt Q9Z2J6).
T3 sequence (Q9Z2J6 whole entry): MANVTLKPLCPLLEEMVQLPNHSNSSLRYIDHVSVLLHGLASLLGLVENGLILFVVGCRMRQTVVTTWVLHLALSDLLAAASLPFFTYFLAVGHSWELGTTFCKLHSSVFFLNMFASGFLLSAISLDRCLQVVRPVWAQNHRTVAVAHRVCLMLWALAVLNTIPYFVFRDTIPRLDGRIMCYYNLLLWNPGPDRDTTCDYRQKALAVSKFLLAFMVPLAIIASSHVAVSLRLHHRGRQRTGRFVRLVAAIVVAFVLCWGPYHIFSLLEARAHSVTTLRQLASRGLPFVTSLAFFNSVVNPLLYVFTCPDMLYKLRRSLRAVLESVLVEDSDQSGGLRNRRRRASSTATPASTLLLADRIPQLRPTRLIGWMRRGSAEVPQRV
As to the kind of experiment: Displacement of [3H]PGD2 from mouse CRTH2 receptor expressed in HEK293 cells. The format is cell-based. In outline: as §1

Data set [4] deals with T1, Prostaglandin D2 receptor 2. The data set is described as follows: Antagonist activity at human CRTH2 receptor expressed in CHO cell membrane by [35S]GTP-gamma-S binding assay. It counts as functional, cell membranes. In short, it runs like this: as §2
Background: GTPγS resists hydrolysis and so accumulates on activated G proteins.

Data set [5] in a line: Intrinsic clearance per mg of protein in rat liver microsomes at 3 uM. It counts as ADME, Microsome. In outline: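 Rat or human liver microsomes (0.5 mg/mL final) in 0.1 M phosphate pH 7.4 with 3 µM compound (1% DMSO), preincubated at 37 °C, started with 1 mM NADPH. Quenched with cold acetonitrile at 0, 15, 30, 45 min; LC/MS-MS of compound disappearance gives intrinsic clearance.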

The next data set concerns the target T4, Cytochrome P450 1A2 (Homo sapiens, UniProt P05177).
T4 sequence (P05177 whole entry): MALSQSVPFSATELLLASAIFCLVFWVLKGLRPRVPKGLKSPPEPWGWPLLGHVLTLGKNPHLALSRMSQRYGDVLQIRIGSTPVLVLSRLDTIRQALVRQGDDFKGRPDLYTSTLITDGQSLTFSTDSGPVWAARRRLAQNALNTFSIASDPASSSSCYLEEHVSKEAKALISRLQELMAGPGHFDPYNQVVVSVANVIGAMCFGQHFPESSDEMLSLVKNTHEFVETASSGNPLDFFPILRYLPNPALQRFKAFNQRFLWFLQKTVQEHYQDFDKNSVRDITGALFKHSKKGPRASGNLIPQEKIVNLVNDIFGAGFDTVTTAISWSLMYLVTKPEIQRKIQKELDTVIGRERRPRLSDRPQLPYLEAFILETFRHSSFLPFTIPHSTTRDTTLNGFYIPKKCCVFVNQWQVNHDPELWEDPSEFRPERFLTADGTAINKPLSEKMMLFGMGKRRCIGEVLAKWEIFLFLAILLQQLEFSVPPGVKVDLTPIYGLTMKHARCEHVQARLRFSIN
As to the kind of experiment: Inhibition of human recombinant CYP1A2. It counts as ADME. In outline:
(§3)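 Human recombinant CYP1A2, 2C9, 2C19, 2D6 and 3A4, each turning an isoform-specific fluorogenic substrate into a fluorescent product; test compound up to 10 µM final in 1% DMSO; fluorescence read-out.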

The target in a further data set is Cytochrome P450 2C19 (Homo sapiens, UniProt P33261). As to the kind of experiment: Inhibition of human recombinant CYP2C19. The format is ADME. In short, it runs like this:
as §3

A further data set has as its target Cytochrome P450 2C9 (Homo sapiens, UniProt P11712). As to the kind of experiment: Inhibition of human recombinant CYP2C9. The format is ADME. In short, it runs like this: as §3
In a further data set the target is Cytochrome P450 2D6 (Homo sapiens, UniProt P10635). As to the kind of experiment: Inhibition of human recombinant CYP2D6. It counts as ADME. In short, it runs like this: as §3
For the next data set, the target named is Cytochrome P450 3A4 (Homo sapiens, UniProt P08684). The data set is described as follows: Inhibition of human recombinant CYP3A4. It counts as ADME. In short, it runs like this:
as §3

Data set [6] in a line: Apparent permeability across human Caco-2 cell membrane at 10 uM. The format is ADME, cell-based. In short, it runs like this: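 Caco-2 monolayers grown 21 days on Transwell filters; TEER above 800 ohm·cm² required. 10 µM test compound in HBSS added apically (A to B) or basolaterally (B to A), 2 h at 37 °C. Both compartments sampled, analysed by LC/MS-MS.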
A general note: Caco-2 cells form a polarised layer with tight junctions and transporters.

Sequence of Cytochrome P450 2D6 (P10635 whole entry): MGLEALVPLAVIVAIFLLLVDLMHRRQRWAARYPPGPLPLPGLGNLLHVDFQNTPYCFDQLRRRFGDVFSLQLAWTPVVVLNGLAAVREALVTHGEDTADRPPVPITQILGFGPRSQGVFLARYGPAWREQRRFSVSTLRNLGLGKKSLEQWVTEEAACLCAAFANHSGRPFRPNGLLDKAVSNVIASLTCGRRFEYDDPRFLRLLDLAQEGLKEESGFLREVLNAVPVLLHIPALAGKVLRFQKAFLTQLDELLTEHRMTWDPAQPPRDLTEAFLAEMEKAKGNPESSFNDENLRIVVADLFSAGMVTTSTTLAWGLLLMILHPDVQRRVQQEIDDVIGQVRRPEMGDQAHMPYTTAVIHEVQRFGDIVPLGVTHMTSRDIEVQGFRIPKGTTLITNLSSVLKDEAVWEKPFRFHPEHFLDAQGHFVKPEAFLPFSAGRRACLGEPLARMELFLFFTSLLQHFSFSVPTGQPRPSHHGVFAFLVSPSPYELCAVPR
Sequence of Cytochrome P450 3A4 (P08684 whole entry): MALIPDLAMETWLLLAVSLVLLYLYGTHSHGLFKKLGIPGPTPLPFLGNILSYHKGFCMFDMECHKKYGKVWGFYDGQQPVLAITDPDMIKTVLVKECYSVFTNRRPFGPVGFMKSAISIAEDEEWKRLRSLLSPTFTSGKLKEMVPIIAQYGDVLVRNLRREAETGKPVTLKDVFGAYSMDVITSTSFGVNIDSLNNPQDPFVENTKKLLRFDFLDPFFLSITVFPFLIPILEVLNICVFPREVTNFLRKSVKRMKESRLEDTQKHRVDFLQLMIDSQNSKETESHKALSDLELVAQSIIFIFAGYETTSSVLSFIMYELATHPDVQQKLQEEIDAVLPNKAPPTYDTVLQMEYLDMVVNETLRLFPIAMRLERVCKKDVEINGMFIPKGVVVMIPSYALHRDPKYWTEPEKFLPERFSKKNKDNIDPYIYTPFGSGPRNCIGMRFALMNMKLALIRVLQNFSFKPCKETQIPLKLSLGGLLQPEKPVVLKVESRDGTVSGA
Sequence of Cytochrome P450 2C9 (P11712 whole entry): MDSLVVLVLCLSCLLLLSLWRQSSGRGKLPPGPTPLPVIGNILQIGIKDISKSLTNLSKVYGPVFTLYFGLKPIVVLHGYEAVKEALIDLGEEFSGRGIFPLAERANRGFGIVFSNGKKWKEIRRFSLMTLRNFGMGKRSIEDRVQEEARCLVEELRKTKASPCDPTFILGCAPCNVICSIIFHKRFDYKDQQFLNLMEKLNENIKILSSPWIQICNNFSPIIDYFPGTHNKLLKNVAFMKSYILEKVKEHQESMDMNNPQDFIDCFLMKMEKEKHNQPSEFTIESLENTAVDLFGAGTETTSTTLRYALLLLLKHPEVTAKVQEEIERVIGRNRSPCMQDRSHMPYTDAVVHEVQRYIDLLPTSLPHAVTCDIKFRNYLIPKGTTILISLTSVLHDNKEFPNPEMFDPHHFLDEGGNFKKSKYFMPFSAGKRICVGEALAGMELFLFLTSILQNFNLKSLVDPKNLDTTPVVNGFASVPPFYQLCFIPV
Sequence of Cytochrome P450 2C19 (P33261 whole entry): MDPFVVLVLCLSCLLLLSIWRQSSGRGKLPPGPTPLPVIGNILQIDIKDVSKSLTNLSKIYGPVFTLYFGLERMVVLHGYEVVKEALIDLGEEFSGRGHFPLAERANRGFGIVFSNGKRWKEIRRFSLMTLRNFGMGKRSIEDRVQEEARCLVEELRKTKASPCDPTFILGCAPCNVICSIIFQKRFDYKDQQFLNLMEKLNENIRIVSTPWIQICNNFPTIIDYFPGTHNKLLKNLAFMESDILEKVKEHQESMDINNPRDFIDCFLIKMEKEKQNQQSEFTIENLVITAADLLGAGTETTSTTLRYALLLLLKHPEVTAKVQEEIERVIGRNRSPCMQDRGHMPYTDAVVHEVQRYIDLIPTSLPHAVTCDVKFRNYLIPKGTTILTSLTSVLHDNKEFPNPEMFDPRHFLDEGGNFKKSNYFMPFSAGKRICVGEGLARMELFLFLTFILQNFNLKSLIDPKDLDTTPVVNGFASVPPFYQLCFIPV

On to `O=C1CC2(C(=O)N1Cc1ccccc1)C(=O)N(Cc1nnn[nH]1)c1ccc(Cl)cc12` (configuration not stated), for which the Ki in data set [1] is 1.54 µM. The outcome in data set [2] was Active.
As to `O=C(O)CN1C(=O)C2(CC(=O)N(Cc3ccccc3)C2=O)c2cc(Cl)ccc21` (configuration not stated), the Ki in data set [1] came to 0.196 µM; in data set [3], 0.15 µM. Further, the IC50 was 0.418 µM in data set [4]; greater than 10 µM at Cytochrome P450 1A2; greater than 10 µM at Cytochrome P450 2C19; greater than 10 µM on Cytochrome P450 2C9; greater than 10 µM at Cytochrome P450 2D6; greater than 10 µM at Cytochrome P450 3A4. The molecule further gave a microsomal CLint at 3 µM in data set [5] of 9 µL/min/mg. Further, the Papp at 10 µM in data set [6] came to 3 ×10⁻⁶ cm/s.

The term Ki denotes a measure of affinity in units of concentration, obtained from inhibition or displacement. The low end stands for tighter binding, the high end for weaker binding. In general, IC50 refers to the concentration needed to halve the response being measured. As a reminder, the microsomal CLint is a measure of how fast metabolising enzymes remove a compound, apart from limits set by blood flow. The term Papp denotes the rate of passage across a membrane or cell layer, normalised by area and donor concentration.
